{"data": "Experimental data from different studies", "effect on": "cell growth or viability", "note": "Each line is one published result; the experiments were not run side by side."}
{"Structure (SMILES)": "CCCCCCCCCCCCCCCCCCOc1ccc(CC(=O)OCC[N+](C)(C)C)cc1", "cell line": "NCI-H522", "technique": "SRB", "concentration": "10 µM", "endpoint": "inhibition", "value": "4.28%"}
{"Structure (SMILES)": "O=C(NN=Cc1ccc(O)cc1)c1nc2ccccc2s1", "cell line": "PC-3", "technique": "MTT", "concentration": "100 µM", "time": "48 h", "endpoint": "cell death", "value": "39.6%"}
{"Structure (SMILES)": "CCCCCCCCCCCCCCCCCCOc1ccccc1CC(=O)OCC[N+](CC)(CC)CC", "cell line": "NCI-H522", "technique": "SRB", "concentration": "10 µM", "endpoint": "inhibition", "value": "89.5%"}
{"Structure (SMILES)": "C=C(NC(=O)C(=C)NC(=O)c1csc(C2=N[C@@H]3c4csc(n4)[C@H]4NC(=O)c5csc(n5)[C@H]([C@](C)(O)[C@@H](C)O)NC(=O)[C@H]5CSC(=N5)/C(=C/C)NC(=O)[C@H]([C@@H](C)O)NC(=O)c5csc(n5)[C@]3(CC2)NC(=O)[C@H](C)NC(=O)C(=C)NC(=O)[C@H](C)NC(=O)[C@H]([C@@H](C)CC)N[C@@H]2C=Cc3c([C@H](C)O)cc(nc3[C@H]2O)C(=O)O[C@@H]4C)n1)C(N)=O", "cell line": "PC-3", "endpoint": "EC50", "value": "54600 nM"}
{"Structure (SMILES)": "NCCC(=O)Nc1cccc(/N=c2\\cc(-c3ccc4c(c3)OCO4)oc3ccccc23)c1", "cell line": "A549", "technique": "CCK-8", "concentration": "1 µM", "endpoint": "inhibition", "value": "-1.71%"}
{"Structure (SMILES)": "Cc1n[nH]c2ccc3nc(-c4ccc(C(=O)NCCN(C)C)cc4)c4c(c3c12)CCCCC4", "cell line": "EOL1", "time": "72 h", "endpoint": "GI50", "value": "107 nM"}
{"Structure (SMILES)": "CCCCCCCCCCCCCCCCCCOc1ccc(CC(=O)OCCC[N+](C)(C)C)cc1", "cell line": "NCI-H522", "technique": "SRB", "concentration": "10 µM", "endpoint": "inhibition", "value": "21.6%"}
{"Structure (SMILES)": "NCCC(=O)Nc1ccccc1/N=c1\\cc(-c2ccc3nc(N)oc3c2)oc2ccccc12", "cell line": "A549", "technique": "CCK-8", "concentration": "1 µM", "endpoint": "inhibition", "value": "18.6%"}
{"Structure (SMILES)": "Cc1n[nH]c2ccc3nc(-c4ccc(C(=O)NCCN(C)C)cc4)c4c(c3c12)CCCC4", "cell line": "EOL1", "time": "72 h", "endpoint": "GI50", "value": "37 nM"}
{"Structure (SMILES)": "CCCCCCCCCCCCCCCCCCOc1ccccc1CC(=O)OCCC[N+](C)(C)C", "cell line": "NCI-H522", "technique": "SRB", "concentration": "10 µM", "endpoint": "inhibition", "value": "63.7%"}
{"Structure (SMILES)": "NC(=O)C1CCCN1C(=O)Nc1ccccc1/N=c1\\cc(-c2ccc3c(c2)OCCO3)oc2cc(F)ccc12 (stereo not drawn)", "cell line": "A549", "technique": "CCK-8", "concentration": "1 µM", "endpoint": "inhibition", "value": "-1.31%"}
{"Structure (SMILES)": "Cc1nc(Nc2ncc(C(=O)Nc3c(C)cccc3Cl)s2)cc(N2CC[C@H](O)C2)n1", "cell line": "WSU-NHL", "technique": "ATP luminescence", "concentration": "10 µM", "time": "72 h", "endpoint": "inhibition", "value": "91%"}
{"Structure (SMILES)": "COCCC(=O)Nc1ccccc1/N=c1\\cc(-c2ccc3c(c2)OCO3)oc2ccccc12", "cell line": "A549", "technique": "CCK-8", "concentration": "1 µM", "endpoint": "inhibition", "value": "4.66%"}
{"Structure (SMILES)": "CCCCCCCCCCCCCCCCCCOc1ccccc1CC(=O)OCC[N+]1(C)CCOCC1", "cell line": "NCI-H522", "technique": "SRB", "concentration": "10 µM", "endpoint": "inhibition", "value": "60.1%"}
{"Structure (SMILES)": "CN(C)CCNC(=O)c1ccc(-c2nc3ccc4[nH]ncc4c3c3c2CCCCC3)c(F)c1", "cell line": "EOL1", "time": "72 h", "endpoint": "GI50", "value": "52 nM"}
{"Structure (SMILES)": "COc1ccc(C=NNC(=O)c2nc3ccccc3s2)cc1OS(C)(=O)=O", "cell line": "PC-3", "technique": "MTT", "concentration": "100 µM", "time": "48 h", "endpoint": "cell death", "value": "44.5%"}
{"Structure (SMILES)": "Cc1nc(NC(=O)N2CCC[C@H]2C(N)=O)sc1-c1ccnc(C(C)(C)C(F)(F)F)c1", "cell line": "NCI-H1048", "technique": "ATP luminescence", "time": "5 days", "endpoint": "EC50", "value": "611 nM"}
{"Structure (SMILES)": "CCC/C(=C\\C1=C(OC)C(=O)c2ccccc2C1=O)C(=O)N(CC)CC", "cell line": "HUVEC", "technique": "resazurin", "time": "48 h", "endpoint": "GI50", "value": "2700 nM"}
{"Structure (SMILES)": "Cc1n[nH]c2ccc3nc(-c4ccc(C(=O)NCCN(C)C)cc4F)c4c(c3c12)CCCCC4", "cell line": "EOL1", "time": "72 h", "endpoint": "GI50", "value": "72 nM"}
{"Structure (SMILES)": "COc1ccc(C=NNC(=O)c2nc3ccccc3s2)cc1O", "cell line": "PC-3", "technique": "MTT", "concentration": "100 µM", "time": "48 h", "endpoint": "cell death", "value": "25.1%"}
{"Structure (SMILES)": "CCCCCCCCCCCCCCCCCCOc1ccc(CC(=O)OCC[N+]2(C)CCCCC2)cc1", "cell line": "NCI-H522", "technique": "SRB", "concentration": "10 µM", "endpoint": "inhibition", "value": "10.8%"}
{"Structure (SMILES)": "CN(C)CCNC(=O)c1ccc(-c2nc3ccc4[nH]ncc4c3c3c2CCCC3)cc1", "cell line": "EOL1", "time": "72 h", "endpoint": "GI50", "value": "149 nM"}
{"Structure (SMILES)": "Oc1cccc(-c2nc(N3CCOCC3)c3oc4ncccc4c3n2)c1", "cell line": "A549", "technique": "CCK-8", "concentration": "1 µM", "endpoint": "inhibition", "value": "20.4%"}
{"Structure (SMILES)": "CCCCCCCCCCCCCCCCCCOc1cccc(CC(=O)OCC[N+](CC)(CC)CC)c1", "cell line": "NCI-H522", "technique": "SRB", "concentration": "10 µM", "endpoint": "inhibition", "value": "61.5%"}
